Key:
[1] = tested on: Trypanosoma cruzi; test: Trypanocidal activity against Trypanosoma cruzi Y strain bloodstream trypomastigotes isolated from infected Albino Swiss mouse assessed as lysis of parasite in presence of 5 % mouse blood incubated for 24 hrs by Neubauer chamber method; type: functional, organism-based
In short: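 Y-strain bloodstream trypomastigotes were isolated from infected mice at peak parasitemia by differential centrifugation and suspended at 10x10⁶ parasites/mL in DMES. They were mixed 1:1 with compound prepared at 2x final (DMSO final ≤0.1%) and incubated 24 h at 4 °C with 5% mouse blood, with benznidazole as control.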

[2] = Cytotoxicity against albino Swiss mouse Peritoneal macrophages in presence of 5 % mouse blood incubated for 24 hrs by PrestoBlue dye based fluorescence assay; type: cell-based, Peritoneal macrophage; conditions: read-out: LD50
In short: (§1)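 Primary peritoneal macrophages from Albino Swiss mice, 2.5 x 10⁴ cells/well in RPMI-1640 (pH 7.2, 10% foetal bovine serum, 2 mM glutamine), preincubated 24 h at 37 °C. Treated in fresh supplemented medium for 24 h at 37 °C. PrestoBlue added, 2 h incubation, read at 560 and 590 nm. LC₅₀/24 h is the concentration damaging 50% of cells, from reduction relative to untreated cells.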

[3] = Selectivity index, ratio of LD50 for cytotoxicity against albino Swiss mouse peritoneal macrophages to IC50 for Trypanocidal activity against Trypanosoma cruzi Y strain bloodstream trypomastigotes isolated from infected albino Swiss mouse in presence of 5 % mouse blood; type: toxicity; conditions: read-out: Selectivity Index
In short: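 Combines the macrophage LD₅₀/24 h with the trypanocidal IC₅₀/24 h, parasite assay run in 5% mouse blood at 4 °C. Y strain bloodstream trypomastigotes from infected Albino Swiss mice (peak parasitemia, differential centrifugation) were suspended at 10x10⁶/mL in DMES. They were mixed 1:1 with compound at twice the final concentration (DMSO ≤0.1% final) for 24 h. Neubauer chamber counts; IC₅₀ is 50% lysis; mean ± SD of at least three independent experiments.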

[4] = Selectivity index, ratio of LD50 for cytotoxicity against albino Swiss mouse peritoneal macrophages to IC50 for Trypanocidal activity against Trypanosoma cruzi Y strain bloodstream trypomastigotes isolated from infected albino Swiss mouse in absence of mouse blood; type: toxicity; conditions: read-out: Selectivity Index
In short: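 Combines the macrophage LD₅₀/24 h with the trypanocidal IC₅₀/24 h, parasite assay run without blood at 37 °C. Y strain bloodstream trypomastigotes were taken from infected Albino Swiss mice at peak parasitemia by differential centrifugation, at 10x10⁶/mL in DMES. They were mixed 1:1 with compound at twice the final concentration (DMSO ≤0.1% final) for 24 h. Neubauer counts; IC₅₀ is 50% lysis.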

[5] = tested on: Trypanosoma cruzi; test: Trypanocidal activity against Trypanosoma cruzi Y strain bloodstream trypomastigotes isolated from infected Albino Swiss mouse assessed as lysis of parasite in absence of mouse blood incubated for 24 hrs by Neubauer chamber method; type: functional, organism-based
In short: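 Bloodstream trypomastigotes (Y strain) were taken from mice at peak parasitemia by differential centrifugation and resuspended at 10x10⁶/mL in DMES. Equal volumes of suspension and compound at twice final concentration (DMSO final ≤0.1%) were incubated 24 h at 37 °C with no blood added, with benznidazole as control.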

[6] = tested on: Trypanosoma cruzi; test: Potency index, ratio of benznidazole IC50 to compound IC50 for trypanocidal activity against Trypanosoma cruzi Y strain bloodstream trypomastigotes isolated from infected Albino Swiss mouse assessed as lysis of parasite in presence of 5 % mouse blood incubated for 24 hrs by Neubauer chamber method; type: functional
[7] = Cytotoxicity against albino Swiss mouse Peritoneal macrophages in absence of mouse blood incubated for 24 hrs in absence of mouse blood by PrestoBlue dye based fluorescence assay; type: cell-based, Peritoneal macrophage; conditions: read-out: LD50; in short: as §1

COc1ccc(-n2cc(-c3ccccc3)c3c2C(=O)c2ccccc2C3=O)cc1
IC50 [1]: > 500 µM

COc1ccc(-n2cc(-c3ccc(Cl)cc3)c3c2C(=O)c2ccccc2C3=O)cc1
IC50 [1]: > 500 µM

Cc1ccc(-c2cn(-c3cccc(Br)c3)c3c2C(=O)c2ccccc2C3=O)cc1
IC50 [1]: > 500 µM

O=C1c2ccccc2C(=O)c2c(-c3ccc(F)cc3)coc21
IC50 [1]: > 500 µM

O=C1c2ccccc2C(=O)c2c(-c3ccccc3[N+](=O)[O-])coc21
IC50 [1]: > 500 µM

COc1ccc(-n2cc(-c3ccc(C)cc3)c3c2C(=O)c2ccccc2C3=O)cc1
IC50 [1]: > 500 µM

COc1ccc(-c2cn(-c3ccc(Cl)cc3)c3c2C(=O)c2ccccc2C3=O)cc1
IC50 [1]: > 500 µM

CSc1ccc(-c2coc3c2C(=O)c2ccccc2C3=O)cc1
IC50 [1]: > 500 µM

Cc1ccc(-c2cn(-c3ccc(C)cc3)c3c2C(=O)c2ccccc2C3=O)cc1
IC50 [1]: > 500 µM

COc1ccc(-c2cn(-c3ccc(OC)cc3)c3c2C(=O)c2ccccc2C3=O)cc1
IC50 [1]: > 500 µM

COc1ccc(-c2cn(-c3ccccc3)c3c2C(=O)c2ccccc2C3=O)cc1
IC50 [1]: > 500 µM

Cc1ccc(-c2cn(-c3ccc(Br)cc3)c3c2C(=O)c2ccccc2C3=O)cc1
IC50 [1]: > 500 µM

O=C1c2ccccc2C(=O)c2c(-c3ccc(Br)cc3)coc21
IC50 [1]: > 500 µM

COc1ccc(-n2cc(-c3ccc(F)cc3)c3c2C(=O)c2ccccc2C3=O)cc1
IC50 [1]: > 500 µM

COc1ccc(-c2cn(-c3ccc(F)cc3)c3c2C(=O)c2ccccc2C3=O)cc1
IC50 [1]: > 500 µM

COc1ccc(-c2coc3c2C(=O)c2ccccc2C3=O)cc1
IC50 [1]: > 500 µM

COc1ccc(-n2cc(-c3ccco3)c3c2C(=O)c2ccccc2C3=O)cc1
IC50 [1]: > 500 µM

O=C1c2ccccc2C(=O)c2c(-c3cccs3)coc21
IC50 [1]: > 500 µM

O=C1c2ccccc2C(=O)c2c1oc1ccccc21
IC50 [1]: > 500 µM

COC(=O)C1(C(=O)OC)Cc2cc3c(cc2C1)C(=O)C(c1ccccc1OC)=CC3=O
IC50 [1]: 102 µM

COC(=O)C1(C(=O)OC)Cc2cc3c(c(O)c2C1)C(=O)C=C(OC)C3=O
IC50 [1]: > 500 µM

COC(=O)C1(C(=O)OC)Cc2cc3c(cc2C1)C(=O)C(c1ccccc1)=CC3=O
IC50 [1]: 369 µM

Cc1ccc(S(=O)(=O)n2c3ccccc3c3c(-c4ccccc4)c4c(cc32)C(=O)C=CC4=O)cc1
IC50 [1]: 122 µM

COC(=O)C1(C(=O)OC)Cc2cc3c(cc2C1)C(=O)C(Cl)=CC3=O
IC50 [1]: 56.6 µM
CC50 at 24 h [2]: 5 µM
selectivity ratio [3]: 0.09

CC(=O)CCC1=C(c2ccco2)C(=O)c2ccccc2C1=O
IC50 [1]: > 500 µM

Cc1cc2oc3c(c2cc1C)C(=O)c1ccccc1C3=O
IC50 [1]: > 500 µM

COC(=O)C1(C(=O)OC)Cc2c(O)c3c(c(O)c2C1)C(=O)C(OC)=CC3=O
IC50 [1]: > 500 µM

COC1=CC(=O)c2cc3c(c(-c4ccc5c(c4)OCO5)c2C1=O)COC3=O
IC50 [1]: > 500 µM

Cc1ccc2oc3c(c2c1)C(=O)c1ccccc1C3=O
IC50 [1]: > 500 µM

O=C1C=CC(=O)c2c1cc1oc3ccccc3c1c2-c1ccccc1
IC50 [1]: 247 µM

COC(=O)C1(C(=O)OC)Cc2cc3c(cc2C1)C(=O)C(N(C)c1ccccc1)=CC3=O
IC50 [1]: > 500 µM

CCCCc1c2c(c(CCCC)c3c1C(=O)C=CC3=O)CN(S(=O)(=O)c1ccc(C)cc1)C2
IC50 [1]: > 500 µM

COC(=O)C1(C(=O)OC)Cc2c(c(-c3ccccc3)c3c(c2-c2ccccc2)C(=O)C=CC3=O)C1
IC50 [1]: 2.5 µM
CC50 at 24 h [2]: 1.6 µM
selectivity ratio [3]: 0.6
selectivity ratio [4]: 3.7
IC50 [5]: 0.44 µM

CCOc1cccc2c3c(oc12)C(=O)c1ccccc1C3=O
IC50 [1]: > 500 µM

Cc1ccc(S(=O)(=O)N2Cc3cc4c(cc3C2)C(=O)C=CC4=O)cc1
IC50 [1]: > 500 µM

CCCCn1cc(-c2ccc(Cl)cc2)c2c1C(=O)c1ccccc1C2=O
IC50 [1]: > 500 µM

COC(=O)C1(C(=O)OC)Cc2cc3c(cc2C1)C(=O)C(I)=CC3=O
IC50 [1]: 51.3 µM
CC50 at 24 h [2]: 1.6 µM
selectivity ratio [3]: 0.03

CC(=O)CCC1=C(c2ccc(F)cc2)C(=O)c2ccccc2C1=O
IC50 [1]: 114 µM
CC50 at 24 h [2]: 65.4 µM

COC(=O)C1(C(=O)OC)Cc2c(c(-c3ccc(OC)cc3)c3c(c2-c2ccc(OC)cc2)C(=O)C=CC3=O)C1
IC50 [1]: 2.3 µM
CC50 at 24 h [2]: 1.9 µM
selectivity ratio [3]: 0.81
selectivity ratio [4]: 13.9
IC50 [5]: 0.14 µM

O=C1C=CC(=O)c2cc3c(cc21)CCC3
IC50 [1]: 49.2 µM
CC50 at 24 h [2]: 1.7 µM
selectivity ratio [3]: 0.03
Ratio IC50 [6]: 2

COC(=O)C1(C(=O)OC)Cc2c(c(-c3ccc(F)cc3)c3c(c2-c2ccc(F)cc2)C(=O)C=CC3=O)C1
IC50 [1]: 3.3 µM
CC50 at 24 h [2]: 3 µM
selectivity ratio [3]: 0.89
selectivity ratio [4]: 9.3
IC50 [5]: 0.32 µM

O=C1C=CC(=O)c2cc3c(cc21)COC3
IC50 [1]: 193 µM

COc1ccc(C2=C(CCC(C)=O)C(=O)c3ccccc3C2=O)cc1
IC50 [1]: 109 µM
CC50 at 24 h [2]: 79 µM
selectivity ratio [3]: 1.38

COC(=O)C1(C(=O)OC)Cc2cc3c(cc2C1)C(=O)C(OC)=CC3=O
IC50 [1]: > 500 µM

COC(=O)C1(C(=O)OC)Cc2cc3c(cc2C1)C(=O)C(c1ccccc1Br)=CC3=O
IC50 [1]: 51.5 µM
CC50 at 24 h [2]: 3.8 µM
selectivity ratio [3]: 0.07

COC(=O)C1(C(=O)OC)Cc2c(C)c3c(c(C)c2C1)C(=O)C=CC3=O
IC50 [1]: > 500 µM

COC(=O)C1(C(=O)OC)Cc2cc3c(cc2C1)C(=O)C=CC3=O
IC50 [1]: 51.5 µM
CC50 at 24 h [2]: 1.6 µM
selectivity ratio [3]: 0.03

COC(=O)C1(C(=O)OC)Cc2cc3c(c(C(=O)O)c2C1)C(=O)C=CC3=O
IC50 [1]: > 500 µM

COC(=O)C1(C(=O)OC)Cc2cc3c(cc2C1)C(=O)C(C)=C(C)C3=O
IC50 [1]: > 500 µM

COC(=O)C1(C(=O)OC)Cc2cc3c(c(CO[Si](C)(C)C(C)(C)C)c2C1)C(=O)C=CC3=O
IC50 [1]: > 500 µM

COC(=O)C1(C(=O)OC)Cc2cc3c(cc2C1)C(=O)C(c1ccc(C(F)(F)F)cc1)=CC3=O
IC50 [1]: 362 µM

CCCCc1c2c(cc3c1C(=O)C=CC3=O)CC(C(=O)OC)(C(=O)OC)C2
IC50 [1]: 64.4 µM
CC50 at 24 h [2]: 4.2 µM
selectivity ratio [3]: 0.07

COC(=O)C1(C(=O)OC)Cc2cc3c(cc2C1)C(=O)c1ccccc1C3=O
IC50 [1]: > 500 µM

COC(=O)C1(C(=O)OC)Cc2cc3c(cc2C1)C(=O)C(Br)=CC3=O
IC50 [1]: 150 µM

COc1ccc2oc3c(c2c1)C(=O)c1ccccc1C3=O
IC50 [1]: > 500 µM

O=C(Cn1ccnc1[N+](=O)[O-])NCc1ccccc1 [BENZNIDAZOLE]
IC50 [5]: 8.8 µM
CC50 at 24 h [7]: > 1000 µM
